# Assay outcomes: PubChem BioAssay, several laboratories
# Most compounds without a hit are left out; they make up all but 2.1% or so of the library.
# FAS-TE inh = inhibitors of human fatty acid synthase thioesterase domain | P49327 | recombinant FAS-TE, OMFH fluorogenic substrate, fluorescence endpoint | inhibition, % at 15 µM | 360,000 tested, 0.67% active | AID 602261;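 active means compounds whose normalised, plate-corrected inhibition of enzyme fluorescence in the single-dose primary screen is 50% or more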
# RanGTP-Imp inh = disruptors of Ran-importin-beta complex formation – biochemical, FRET, CFP-Ran, YFP-importin-beta, homogeneous, primary screen; AID 2216; cell-free CFP-Ran/YFP-importin-beta FRET ratio; inhibition, % (concentration not given with the values); 300,000 tested, 1.1% active;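 active means more than half of the replicate wells show a fall in the fluorescence ratio signal beyond about 16%, limit read from the data, passing the limit was not always enough; inconclusive means exactly half of the replicate wells pass the set limit; inactive means fewer than half of replicates pass the limit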
# Runt-CBFb FRET = Runt domain-CBFb interaction inhibition. Q01196+Q13951. Cerulean-Runt/Venus-CBFb FRET ratio 530/480, 1 h. inhibition, % at 20 µM. 220,000 tested, 0.46% active. AID 1496;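 active means inhibition over about 50% at 20 µM in the single-dose screen, limit read from the data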
# Target sequence (Q01196 whole entry, looked up, the tested form may be a part): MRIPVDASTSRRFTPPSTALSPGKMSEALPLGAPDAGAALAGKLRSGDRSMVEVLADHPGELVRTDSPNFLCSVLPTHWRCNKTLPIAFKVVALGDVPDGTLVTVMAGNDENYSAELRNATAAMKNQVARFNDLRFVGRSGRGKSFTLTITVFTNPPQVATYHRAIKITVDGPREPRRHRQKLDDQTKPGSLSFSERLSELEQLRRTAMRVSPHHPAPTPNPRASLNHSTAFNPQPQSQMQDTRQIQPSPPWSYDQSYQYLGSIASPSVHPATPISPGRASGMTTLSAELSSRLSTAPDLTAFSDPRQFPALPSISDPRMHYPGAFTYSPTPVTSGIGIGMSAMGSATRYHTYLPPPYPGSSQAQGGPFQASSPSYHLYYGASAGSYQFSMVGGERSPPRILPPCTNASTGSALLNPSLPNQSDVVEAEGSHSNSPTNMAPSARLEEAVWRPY
# Target sequence (Q13951 whole entry, looked up, the tested form may be a part): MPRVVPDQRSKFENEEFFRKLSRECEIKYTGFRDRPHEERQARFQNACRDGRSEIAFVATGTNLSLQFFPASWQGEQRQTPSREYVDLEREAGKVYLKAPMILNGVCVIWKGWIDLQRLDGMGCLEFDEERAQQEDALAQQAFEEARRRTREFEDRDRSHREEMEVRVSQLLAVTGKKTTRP
#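 Buffer or medium: Tris pH 7.5 buffer with BSA. Assay system: Cerulean-labeled Runt domain protein. Amount: each fluorescent fusion protein 100 nM. Read-out basis: loss of energy transfer signal. Incubation: 1 h compound exposure, room temperature. Probe or stimulus: Venus-CBFb binding partner, 100 nM. Detection: FRET, excitation 422 nm, emission at 530 and 480 nm.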
# Runt-SMMHC FRET = blocks binding of human RUNX1 Runt domain to CBFb-SMMHC; Q01196+Q13951; Cerulean-Runt/Venus-CBFb-SMMHC FRET ratio 530/480, 1 h; inhibition, % at 20 µM; 220,000 tested, 0.74% active; AID 1434;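 active means mean inhibition across duplicate retests at 20 µM reaching about 50%, limit read from the data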;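 further: inhibitors lower the FRET ratio by blocking Runt binding to CBFb-SMMHC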
# Calpain2 inh = calpain II (pig) inhibition. AID 1236. 220,000 tested, 0.37% active. purified calpain II, fluorogenic peptide substrate, 30 min. inhibition, % at 16 µM;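 active means inhibition above about 50%, limit read from the data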
# FAS-TE conf = FAS thioesterase (human) inhibition, confirmation; shares compounds with FAS-TE inh; recombinant FAS-TE, OMFH fluorogenic substrate, fluorescence; inhibition, % at 15 µM; 2,300 tested, 45% active;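 active means compounds inhibiting the enzyme by at least 50% at 15 µM in any one of the replicates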
# Hits are given with their value; i = inactive; ? = inconclusive; nt = not tested or not shown.
SMILES,FAS-TE inh,RanGTP-Imp inh,Runt-CBFb FRET,Runt-SMMHC FRET,Calpain2 inh,FAS-TE conf
COc1ccccc1CNC(=O)CCC(=O)N1CC(C)Sc2ccccc21 (stereo unspecified),i,i,nt,nt,nt,nt
O=C(Cn1c(=O)c2c(ncn2Cc2ccccc2)n(Cc2ccccc2)c1=O)N1CCc2ccccc21,66,i,i,i,i,i
COCCOc1ccc(C(F)(F)F)cc1NC(=O)Cc1ccc(S(=O)(=O)N2CCOCC2)s1,65.4,i,nt,nt,nt,68.8
O=C(Oc1ccc(N(Cc2cccs2)C2=NS(=O)(=O)c3ccccc32)cc1)c1ccccc1,60,i,i,i,i,i
CC(NC(=O)C1CCN(c2nnc(N3CCCC3=O)s2)CC1)c1ccccc1 (stereo unspecified),i,i,nt,nt,nt,nt
O=C1OCCN1C(=O)[C@H]1[C@H](c2ccccc2)C(c2cccc(Cl)c2)=NN1c1ccccc1,56,nt,nt,nt,nt,i
O=C(NCCCc1ccccc1)c1ccc([N+](=O)[O-])cc1Cl,84,i,nt,nt,nt,88
O=C(O)CSc1cc(C(=O)c2ccccc2O)cn2c(=O)c3c(-c4ccccc4)csc3nc12,70,i,i,i,i,79
Cc1nn(-c2ccccc2)c(C)c1NC(=O)COC(=O)c1cc([N+](=O)[O-])ccc1NCCO,i,i,nt,nt,nt,nt
O=C(NC(=S)NC(c1ccccc1)c1ccncc1)c1ccccc1 (stereo unspecified),i,i,i,i,i,nt
CC1CCCC(C)N1/N=C/c1ccc(C#N)cc1 (stereo unspecified),i,i,i,i,i,nt
COc1cc(NC(=O)CCC2CCCC2)cc(-n2cnnn2)c1,60,i,i,i,i,i
COc1ccc(CCNC(=O)COC(=O)CSc2ccc([N+](=O)[O-])cc2)cc1OC,i,nt,nt,nt,nt,nt
COc1ccc(CCNC(=O)CCCn2c(=S)[nH]c3cc4c(cc3c2=O)OCO4)cc1OC,i,nt,nt,nt,nt,nt
Cc1ccc(C2CC(c3cccs3)=NN2C(=O)CSc2nc(=O)n3cc(C)ccc3n2)cc1 (stereo unspecified),51,i,nt,nt,nt,i
COc1nc(-c2ccccc2)ccc1-c1noc(-c2ccccc2)n1,i,i,i,i,i,nt
CCOC(=O)C1=C(COC(=O)CCc2ccccc2)NC(=O)NC1C (stereo unspecified),i,nt,nt,nt,nt,nt
COc1ccc(CN(Cc2cc3cccc(C)c3n3nnnc23)C(=O)N2CCOCC2)cc1,50,i,i,i,i,47
COC(=O)[C@@]1(Cc2ccc(OC)cc2)[C@H]2c3cc(C(=O)N4CCCC4)n(Cc4ccsc4Br)c3C[C@H]2CN1C(=O)c1ccccc1,51,nt,nt,nt,nt,i
CCOC(=O)c1c(NC(=O)CSc2nnc(-c3ccccc3C)n2C)sc(C(C)=O)c1C,58.8,i,i,i,i,67.6
CCCc1cc(NCCN(C)C)n2c(nc3ccccc32)c1C#N,i,i,nt,nt,nt,nt
COC(=O)c1c(NC(=O)CSc2ncnc3ccccc23)sc(C)c1C,i,i,nt,nt,nt,nt
Cc1sc2ncn(CC(=O)NCCCC(=O)N3CCCCC3)c(=O)c2c1C,i,i,nt,nt,nt,nt
COc1ccccc1N1CCN(C(=O)CCC(=O)N2CCN(c3ccc(F)cc3)CC2)CC1,i,i,nt,nt,nt,nt
CC(C)c1ccc(C(=O)OCC(=O)Nc2cccc(S(=O)(=O)NC3=NCCC3)c2)cc1,i,nt,nt,nt,nt,nt
SMILES,FAS-TE inh,RanGTP-Imp inh,Runt-CBFb FRET,Runt-SMMHC FRET,Calpain2 inh,FAS-TE conf
O=C(Nc1nc(-c2ccc(S(=O)(=O)N3CCCC3)cc2)cs1)C1COc2ccccc2O1 (stereo unspecified),90,i,i,i,i,43
CCOC(=O)c1c(NC(=O)CSc2nc3cccnc3n2C)sc(C(C)=O)c1C,79.6,i,i,i,i,i
COc1ccc(C2=NN(C(=O)CSc3nc(=O)n4cccc(C)c4n3)C(c3ccc(C)cc3)C2)cc1 (stereo unspecified),90,i,nt,nt,nt,i
CCN(CC)S(=O)(=O)c1ccc(NC(=O)Cc2cccs2)cc1,i,i,i,i,i,nt
CCOC(=O)c1c(C)[nH]c(C(C)=NNC(=O)Cn2nc(C)cc2C)c1C,i,nt,nt,nt,nt,nt
Cc1ccc(S(=O)(=O)N2CCCCC2)cc1NC(=O)c1ccc2c(c1)OCO2,i,i,i,i,i,nt
CCCC(=O)OCC(=O)c1[nH]c(C)c(C(C)=O)c1C,i,i,i,i,i,nt
CCN1C(=O)[C@H]2[C@@H](c3ccc(-c4ccc(Cl)c(Cl)c4)c(OC)c3)N[C@@](Cc3ccccc3)(C(=O)OC)[C@H]2C1=O,70,i,nt,nt,nt,i
O=C(COc1ccccc1)Nc1nc(-c2ccc(S(=O)(=O)N3CCOCC3)cc2)cs1,86,i,i,i,i,58
COC(=O)c1ccc(Nc2nnc(-c3ccc(C)c(S(=O)(=O)NCC4CCCO4)c3)c3ccccc23)cc1 (stereo unspecified),67,i,i,i,i,i
COc1ccc(CNC(=O)C2CCN(S(=O)(=O)c3ccc4nc5c(c(C(=O)O)c4c3)CC(C)CC5)CC2)cc1 (stereo unspecified),i,i,nt,nt,nt,nt
Nc1ccc(S(=O)(=O)NC2(C(F)(F)F)NC(=O)N(c3ccc(F)cc3)C2=O)cc1 (stereo unspecified),i,i,nt,nt,nt,nt
COc1ccc(-c2c3c(cc4ncn(Cc5ccccc5)c24)COC3=O)cc1,i,nt,nt,nt,nt,nt
O=C(Cn1ccccc1=S)c1ccc(Cl)c(Cl)c1,i,i,nt,nt,nt,nt
CC(=O)C12OC(C)(C)OC1CC1C3CCC4=CC(=O)C=CC4(C)C3(F)C(O)CC12C (stereo unspecified),i,nt,nt,nt,nt,nt
COCC1CCCCN1C(=O)c1ccc2nc(Cc3ccc(OC)c(OC)c3)oc2c1 (stereo unspecified),i,i,nt,nt,nt,nt
COc1cc(-c2ccc(Nc3ccccc3C(=O)O)c(OC)c2)ccc1Nc1ccccc1C(=O)O,71,nt,i,i,55,73
COc1ccc(C(=O)/C(C#N)=N/Nc2ccc([N+](=O)[O-])cc2)cc1,58.7,i,i,i,i,i
COC(=O)Nc1nn(-c2ccc(OC)cc2)c(=O)c(C#N)c1C,i,i,i,i,i,nt
CC(=O)Nc1cc2c(ccc3ccccc32)oc1=O,i,?,i,i,i,nt
COc1cc([N+](=O)[O-])ccc1NC(=S)NC(=O)CC(C)(C)C,i,i,i,i,i,nt
O=[N+]([O-])c1cccc(S(=O)(=O)Nc2nc3ccccc3nc2Nc2cccc(S(=O)(=O)N3CCCCC3)c2)c1,82,i,i,i,82,i
Cc1cc2c(cc1C)C(c1cccc([N+](=O)[O-])c1)CC(=O)N2 (stereo unspecified),59.7,?,i,i,i,79.4
COc1ccc(CCNC(=O)c2cc(-c3ccncc3)nc3c(Cl)cccc23)cc1OC,i,i,i,i,i,nt
Cc1ccc(C)c(N2CCN(S(=O)(=O)c3ccc4c(c3)CC(C)N4C(=O)C3CC3)CC2)c1 (stereo unspecified),54,i,nt,nt,nt,i
CC[C@@]12C(=O)N(c3cccc(Br)c3)C(=O)N1[C@H](c1cccc(C)c1)[C@@H]1C(=O)N(Cc3ccccc3)C(=O)[C@@H]12,55,i,nt,nt,nt,i
COCCNC(=O)/C(C#N)=C/c1cc(Br)c(O)c(OC)c1,i,i,i,i,i,nt
